Bioassay records from PubChem.
RORA inh = blocks the human nuclear receptor RORA. P35398. CHO-K1 Gal4-RORA LBD luciferase reporter, luminescence. inhibition, % at 10 µM. hit rate 0.43% among 65,000. AID 561;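 active = inhibition above the mean of all tested compounds plus 3 SD, cut at about 52% in these data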
Target sequence (P35398 whole entry, looked up, the tested form may be a part): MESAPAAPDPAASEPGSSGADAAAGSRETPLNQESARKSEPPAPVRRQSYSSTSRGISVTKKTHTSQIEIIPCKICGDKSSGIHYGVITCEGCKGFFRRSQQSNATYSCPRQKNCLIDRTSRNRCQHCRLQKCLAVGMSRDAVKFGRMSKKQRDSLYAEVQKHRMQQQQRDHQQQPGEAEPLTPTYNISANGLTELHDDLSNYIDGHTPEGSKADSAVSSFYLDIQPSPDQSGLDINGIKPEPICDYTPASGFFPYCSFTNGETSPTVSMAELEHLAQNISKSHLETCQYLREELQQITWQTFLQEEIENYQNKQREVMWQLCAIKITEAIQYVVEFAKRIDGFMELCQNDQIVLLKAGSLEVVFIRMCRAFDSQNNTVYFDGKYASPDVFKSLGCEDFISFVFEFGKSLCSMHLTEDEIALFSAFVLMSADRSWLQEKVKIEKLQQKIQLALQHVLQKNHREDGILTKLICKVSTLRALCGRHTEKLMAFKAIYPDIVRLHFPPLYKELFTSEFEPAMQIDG
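Material: transiently transfected CHO-K1 cells, Gal4-DBD/human RORA-LBD fusion plus 5xGal4-luciferase reporter; doses: single concentration per compound, 10 µM final; incubation: 20 h at 37 °C; detection: luminescence from basal luciferase reporter expression; read-out: % inhibition of basal luciferase versus +RORA/-RORA DMSO controls; replication: tested once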
Large screens that a line does not name were inactive. The full list was thinned out, with hits kept by preference.

Cc1cccc(-n2c(CNC(=O)c3ccccc3)nnc2SCC(=O)Nc2nccs2)c1	none
COc1ccc(NC(=O)CN2CCN(CC(=O)Nc3ccccc3F)CC2)c(OC)c1	none
CSc1ccc(CNc2ccccn2)cc1	none
c1ccc(CNc2ncnc3ccccc23)cc1	RORA inh 56
Cn1c(OCc2cccnc2)nc2c1c(=O)n(Cc1ccc(Br)cc1)c(=O)n2C	none
COc1ccc(C(O)P(=O)(O)CCc2ccccc2)cc1 (stereo not drawn)	none
Cc1cc(C(=O)CSc2nnc(-c3ccco3)o2)c(C)n1Cc1ccco1	none
CCCCNc1cc(=O)n(C)c(=O)[nH]1	none
COc1ccccc1C(=O)Nc1c2c(nn1-c1cccc(C)c1C)CS(=O)(=O)C2	none
Cc1cc(C)nc(SC2=CS(=O)(=O)c3ccccc32)n1	RORA inh 64.9
CCC(=O)Nc1cccc(-c2nnc(SCC(=O)c3ccccc3)n2C)c1	none
CCn1cc(C(=O)Nc2cc3c(cc2NC(C)=O)OCCO3)c(=O)c2ccc(C)nc21	none
O=C(NC1=NCCS1)C1COc2ccccc2O1 (stereo not drawn)	RORA inh 72
Cc1csc(NC(=O)CNC(=O)OCc2ccccc2)n1	none
CCOc1ccc(-c2nc(CSCC(=O)NCc3ccco3)c(C)o2)cc1	RORA inh 94
O=C(CCCCn1c(=O)[nH]c2ccccc2c1=O)N1CCN(c2ncccn2)CC1	none
CCSc1cc(C2C(C#N)=C(N)OC(C)=C2C(=O)OC)c(C)o1 (stereo not drawn)	none
CCC1CCCCN1CCCNC(=O)COc1cc(=O)n(C)c2ccccc12 (stereo not drawn)	none
Cn1c(SCc2ccccc2Cl)nnc1-c1cnccn1	none
c1ccc(CC2CCN(Cc3nc(-c4ccccc4)no3)CC2)cc1	none
Clc1ccc(OCc2nnc(-c3ccccc3Br)o2)c(Cl)c1	none
COc1ccccc1-c1nnc(NC(=O)c2ccc(S(=O)(=O)N(C)C)cc2)o1	none
O=C(CSCCO)Nc1cc(C(F)(F)F)ccc1Cl	none
COc1cccc(-c2noc(-c3cccs3)n2)c1	none
O=C(O)CCCCCN1C(=O)CSC1=S	RORA inh 59
O=C(Sc1nnc(-c2ccccc2)o1)N1c2ccccc2Sc2ccccc21	none
CCCC(NS(=O)(=O)c1ccc(Br)cc1)C(=O)O (stereo not drawn)	none
Cn1c(SCc2ccc(C#N)cc2Cl)nc2ccccc21	none
Cc1cc(NC(=O)CSc2ncnc3ccccc23)no1	none
Cn1nnnc1Sc1nc(-c2cccnc2)nc2ccccc12	none
O=C(CN(Cc1ccc2c(c1)OCO2)C(=O)c1cnsn1)NC1CCCC1	none
CCN(CC)C(=O)c1sc2nc(-c3ccc(OC)cc3)cn2c1C	none
Cc1ccc(-c2ccc(=O)n(CC(=O)Nc3cccc(C(=O)N4CCN(C)CC4)c3)n2)cc1	none
Cn1c(Cn2c(=O)sc3ccccc32)nnc1SCC(=O)N1CCc2ccccc21	none
CCOc1ccc(OCc2cccc(C(=O)N3CCOCC3)c2)cc1	RORA inh 77
O=c1c2ccccc2cnn1-c1nc2ccccc2s1	RORA inh 90
CC(=O)Nc1ccc(SCC(=O)c2cc(C)n(Cc3cccs3)c2C)cc1	RORA inh 67
CCCCc1ccc(C2C(C#N)=C(N)SC(N)=C2C#N)s1	none
COC(=O)CCC(=O)Nc1cccc(Br)c1	none
COc1ccc(C(=O)Nc2cc(C)on2)cc1	none
CC1CCN(C(=O)CSc2ccc3nnc(-c4ccccc4)n3n2)CC1	none
CCNc1nc(N)c(C(=O)c2ccc(Cl)s2)s1	none
O=C(NCCc1ccc(Cl)cc1)C1CCC(=O)N1C1CCCC1 (stereo not drawn)	none
CSc1ccc(/C=N/n2nnnc2N)cc1	none
Cc1csc(SCCn2c(N3CCCC3)nc3c2c(=O)[nH]c(=O)n3C)n1	none
CCCCn1c(SCc2nnc(-c3ccccc3)o2)nc2c1c(=O)n(C)c(=O)n2C	none
COC(=O)c1ccc(-c2nc(-c3cccs3)no2)cc1	RORA inh 52
CC(=O)Nc1nc2ccc(-c3nc4ccccc4o3)cc2s1	none
CN(C)Cc1cc(C(C)(C)c2cc(CN(C)C)c(O)c(CN(C)C)c2)cc(CN(C)C)c1O	none
COC(=O)c1cc2ccsc2n1CC(=O)Nc1cc(Cl)ccc1OC	none
CCN1CCN(C(=O)C2c3cc(OC)c(OC)cc3C(=O)N(C)C2c2ccc(SC)cc2)CC1 (stereo not drawn)	none
Cc1nnc(SCc2ccccc2Cl)n1CC1CCCO1 (stereo not drawn)	none
Cc1c(C(=O)Nc2ccncc2)oc2c1C(=O)CC(C)(C)C2	none
O=c1c2ccccc2nc2sc3ccccc3n12	none
Cc1c(C(=O)NCc2cccnc2)sc2nc(-c3ccccc3)cn12	none
CC(C)(C)OC(=O)N1CCNc2ccccc2C1	none
C=CCC1CCCCC12NC(=O)NC2=O (stereo not drawn)	none
Cc1csc(SCC(=O)c2cc(C)n(Cc3cccs3)c2C)n1	RORA inh 77
Cc1c(C(=O)N2CCOCC2)sc2nc(-c3ccccc3)cn12	none
CCCCNC(=O)c1cc(-c2ccc(OC)cc2)on1	none
Cc1nn(-c2nc3ccccc3s2)c(N)c1Sc1ccc(F)cc1	none
COc1cc(C2C3C(C)N(C)C(=O)N(C)C3N(C)C(=O)N2C)ccc1O (stereo not drawn)	none
O=C(CSc1cn(Cc2ccccc2)c2ccccc12)Nc1nccs1	none
CCOC(=O)c1c(N)sc(C(=O)Nc2ccc3c(c2)OCO3)c1C	RORA inh 54
c1ccc(-c2cn3c4c(sc3n2)CCCC4)cc1	RORA inh 74
Cc1ccc(C(=O)CSc2nnc(CNc3ccc(C)cc3C)o2)cc1	none
COc1ccccc1C1/C(=C(/O)c2ccc(Cl)cc2)C(=O)C(=O)N1CCN1CCOCC1 (stereo not drawn)	none
O=C(COc1ccc(Cl)cc1)NCc1nnc(SCC(=O)NCCc2ccccc2)o1	none
Cc1cc(/C=N/n2cnnc2)c(C)n1-c1ccc(OCc2ccccc2F)cc1	RORA inh 62
COc1cc(NS(=O)(=O)c2ccc(C)cc2)c2ncccc2c1	RORA inh 85
CC12CN3CC(C)(CN(C1)C3c1ccc(Br)cc1)C2 (stereo not drawn)	none
Cc1cc(C(=O)COC(=O)c2ccc3c(c2)OCO3)c(C)n1Cc1cccs1	none
COc1ccc(NC(=O)c2cc(-c3ccc(C)o3)nc3ccccc23)cc1OC	none
COCCNC(=O)CSCc1nc(-c2ccc(SC)cc2)oc1C	RORA inh 89
O=S(=O)(NC1CCCCCC1)c1cccc2cccnc12	none
Cn1c(-n2c(CCN3C(=O)c4ccccc4C3=O)nc3ccccc3c2=O)nc2ccccc21	none
c1ccc(-n2ncc3c(NC4CCCCCC4)ncnc32)cc1	none
CCOc1ccccc1Nc1ncnc2ccccc12	none
COc1ccc2c(c1OC)C(=O)N1C2SC[C@H]1C(=O)NC1CC(C)(C)NC(C)(C)C1 (stereo partly drawn)	none
CC(=O)Nc1ccccc1OCC(=O)c1cc(C)n(Cc2cccs2)c1C	RORA inh 89
Cc1ccc(-n2ncc3c(NCc4ccccc4)ncnc32)cc1	none
NC(=O)CC1NC(=O)c2ccccc21 (stereo not drawn)	none
COC(=O)c1ccc(NC(=O)Cn2nc(SC)n(N)c2=S)cc1	none
CCCN(Cc1ccccc1)S(=O)(=O)c1ccc(N2C(=O)CCC2=O)cc1	none
Cc1cccc2c1NC(C)CC2C (stereo not drawn)	none
COCCNS(=O)(=O)c1cccc2cccnc12	none
CN(C)c1ccc(-c2nn3c(-c4ccccc4Cl)nnc3s2)cc1	none
CCN(CC)C(=O)COc1ccc(-c2ccccc2)cc1	none
CC(=O)Nc1c(C(=O)N2CCN(c3ncccn3)CC2)cnn1-c1ccccc1Cl	none
